Reference: ChEMBL document CHEMBL3525976, “An unusual metabolic pathway of sipoglitazar, a novel antidiabetic agent: cytochrome P450-catalyzed oxidation of sipoglitazar acyl glucuronide” (Drug Metab Dispos, 2012)

What was measured:
[1] = Stability of the compound in rat bile assessed as formation of alpha-2-O-acyl glucuronide conjugate of sipoglitazar at 10 uM up to 4 hrs; assay type: ADME, tissue-based
Procedure, shortened: (§1)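 [14C]glucuronide isomer (G1 or G2) at 10 μmol/L final, incubated at 37°C in 50 mmol/L potassium phosphate buffer (pH 7.4), acetate buffer (pH 4.4), rat bile or human plasma. Samples taken at 0, 5, 30 min and 1, 2, 4 h (G1) or 0, 1, 2, 4 h (G2). Reaction stopped with equal-volume acetonitrile and centrifuged. Supernatant analysed by radio-HPLC. Each species reported as % of total radioactivity.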

[2] = Stability of the compound in rat bile assessed as formation of sipoglitazar at 10 uM up to 4 hrs; assay type: ADME, tissue-based; procedure, shortened: as §1
[3] = Chemical stability of the compound in potassium phosphate buffer at pH 7.4 assessed as formation of sipoglitazar at 10 uM up to 4 hrs; assay type: physicochemical; conditions: pH 7.4, 4 h; procedure, shortened: as §1
[4] = test system: Plasma; assay: Stability of the compound in human plasma assessed as formation of alpha-2-O-acyl glucuronide conjugate of sipoglitazar at 10 uM up to 4 hrs; assay type: ADME, cell-free; procedure, shortened: as §1
[5] = molecular target: Cytochrome P450 2E1 (Homo sapiens, UniProt P05181); assay: Drug metabolism in […] assessed as CYP2E1-mediated formation of 3-(3-hydroxy-1-{4-[(2-phenyl-1,3-thiazol-4-yl)methoxy]benzyl}-1H-pyrazol-4-yl)propanoic acid at 10 uM after 15 mins by HPLC analysis in presence of NADPH; conditions: 0.25 h
Procedure, shortened: (§2)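 Recombinant CYP-expressing microsomes (80 pmol P450/mL) with 10 μmol/L [14C]glucuronide substrate, 5 mmol/L MgCl2 and NADPH-generating system (5 mmol/L glucose-6-phosphate, 0.5 mmol/L β-NADP+, 1.5 U/mL G6PDH) in 50 mmol/L KPB or Tris-HCl pH 7.4. Incubated 37°C, 15 min. Deethylated product quantified by radio-HPLC. Means of duplicates.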

[6] = molecular target: T1, Cytochrome P450 2B6 (Homo sapiens, UniProt P20813); assay: Drug metabolism in […] assessed as CYP2B6-mediated formation of 3-(3-hydroxy-1-{4-[(2-phenyl-1,3-thiazol-4-yl)methoxy]benzyl}-1H-pyrazol-4-yl)propanoic acid at 10 uM after 15 mins by HPLC analysis in presence of NADPH; conditions: 0.25 h; procedure, shortened: as §2
T1 sequence (P20813 whole entry): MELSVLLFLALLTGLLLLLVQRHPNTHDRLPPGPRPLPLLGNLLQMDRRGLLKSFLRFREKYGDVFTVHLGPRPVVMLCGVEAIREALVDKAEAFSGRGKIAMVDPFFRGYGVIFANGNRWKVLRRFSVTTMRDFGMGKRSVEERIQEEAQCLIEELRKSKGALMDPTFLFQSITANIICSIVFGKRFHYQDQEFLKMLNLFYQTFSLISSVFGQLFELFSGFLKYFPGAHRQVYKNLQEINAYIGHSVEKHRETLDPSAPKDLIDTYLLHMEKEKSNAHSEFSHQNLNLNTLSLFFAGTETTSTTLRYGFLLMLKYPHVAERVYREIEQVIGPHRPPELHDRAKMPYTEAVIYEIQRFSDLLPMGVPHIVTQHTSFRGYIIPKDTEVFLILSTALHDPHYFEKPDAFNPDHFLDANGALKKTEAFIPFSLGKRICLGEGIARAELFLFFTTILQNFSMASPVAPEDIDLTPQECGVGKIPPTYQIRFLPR

[7] = Chemical stability of the compound in potassium phosphate buffer at pH 7.4 assessed as formation of alpha-2-O-acyl glucuronide conjugate of sipoglitazar at 10 uM up to 4 hrs; assay type: physicochemical; conditions: pH 7.4, 4 h; procedure, shortened: as §1
[8] = molecular target: T2, Cytochrome P450 2C8 (Homo sapiens, UniProt P10632); assay: Drug metabolism in […] assessed as CYP2C8-mediated formation of 3-(3-hydroxy-1-{4-[(2-phenyl-1,3-thiazol-4-yl)methoxy]benzyl}-1H-pyrazol-4-yl)propanoic acid at 10 uM after 15 mins by HPLC analysis in presence of NADPH; conditions: 0.25 h; procedure, shortened: as §2
T2 sequence (P10632 whole entry): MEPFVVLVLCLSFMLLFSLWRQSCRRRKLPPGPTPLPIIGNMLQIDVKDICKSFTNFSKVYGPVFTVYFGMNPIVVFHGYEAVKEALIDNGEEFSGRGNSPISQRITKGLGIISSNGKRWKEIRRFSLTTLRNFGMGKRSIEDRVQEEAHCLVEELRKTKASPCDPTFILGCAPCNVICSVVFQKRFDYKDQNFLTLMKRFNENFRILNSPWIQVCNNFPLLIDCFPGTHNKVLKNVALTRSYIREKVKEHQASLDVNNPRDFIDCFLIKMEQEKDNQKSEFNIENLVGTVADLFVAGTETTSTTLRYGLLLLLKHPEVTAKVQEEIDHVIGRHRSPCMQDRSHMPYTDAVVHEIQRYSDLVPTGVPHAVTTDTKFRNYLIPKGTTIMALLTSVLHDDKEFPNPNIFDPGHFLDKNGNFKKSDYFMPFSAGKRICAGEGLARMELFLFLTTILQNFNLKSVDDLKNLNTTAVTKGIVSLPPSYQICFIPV

[9] = Drug level in human hepatic microsomes treated with 100 uM of [14C]Sipoglitazar after 4 hrs by HPLC analysis in presence of UDPGA; assay type: ADME, Liver
Procedure, shortened: (§3)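 Preparative glucuronidation: [14C]sipoglitazar 100 μmol/L with human liver microsomes (2 mg protein/mL) and UDPGA 5 mmol/L, 37°C, 4 h. Supernatant concentrated under nitrogen, then separated by radio-HPLC on ODS columns at 40°C or 4°C with acetonitrile/water/TFA gradient to resolve the glucuronide isomers.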

[10] = test system: Plasma; assay: Stability of the compound in human plasma assessed as formation of sipoglitazar at 10 uM up to 4 hrs; assay type: ADME, cell-free; procedure, shortened: as §1
[11] = Drug metabolism in human hepatic microsomes assessed as formation of sipoglitazar at 10 uM after 10 mins by HPLC analysis in presence of NADPH; assay type: ADME, Liver, Microsome
Procedure, shortened: (§4)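 Human liver microsomes (1 mg protein/mL), 10 μmol/L [14C]glucuronide isomer, 5 mmol/L MgCl2, with or without NADPH-generating system (5 mmol/L G6P, 0.5 mmol/L β-NADP+, 1.5 U/mL G6PDH) in 50 mmol/L KPB. Incubated 37°C, 10 min. Acetonitrile quench, then radio-HPLC.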

[12] = Chemical stability of the compound in acetate buffer at pH 4.4 at 10 uM up to 4 hrs; assay type: physicochemical; conditions: pH 4.4, 4 h; procedure, shortened: as §1
[13] = Drug metabolism in human hepatic microsomes assessed as formation of 3-(3-hydroxy-1-{4-[(2-phenyl-1,3-thiazol-4-yl)methoxy]benzyl}-1H-pyrazol-4-yl)propanoic acid at 10 uM after 10 mins by HPLC analysis in presence of NADPH; assay type: ADME, Liver, Microsome; procedure, shortened: as §4
[14] = Drug level in human hepatic microsomes treated with 10 uM of [14C]Sipoglitazar after 6 hrs by LC-MS and LC-MS/MS analysis in presence of UDPGA; assay type: ADME, Liver
[15] = test system: Hepatocyte; assay: Drug level in cryopreserved primary human hepatocytes treated with 10 uM of [14C]Sipoglitazar after 6 hrs by LC-MS and LC-MS/MS analysis; assay type: ADME, cell-based
Procedure, shortened: (§5)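 Cryopreserved human hepatocytes suspended in DMEM at 3 x 10⁵ viable cells/well with 10 μmol/L [14C]sipoglitazar, 37°C, 6 h. Stopped with acetonitrile and centrifuged; supernatant run on radio-HPLC (ODS column, acetonitrile/water/TFA gradient). Metabolites expressed as % of total radioactivity. Means of duplicates.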

[16] = Drug level in human hepatic microsomes treated with 10 uM of [14C]Sipoglitazar after 6 hrs by LC-MS and LC-MS/MS analysis in presence of NADPH; assay type: ADME, Liver
[17] = Drug level in human hepatic microsomes treated with 10 uM of [14C]Sipoglitazar after 6 hrs by LC-MS and LC-MS/MS analysis in presence of NADPH and UDPGA; assay type: ADME, Liver
[18] = Drug metabolism in human hepatic microsomes assessed as formation of 3-(3-hydroxy-1-{4-[(2-phenyl-1,3-thiazol-4-yl)methoxy]benzyl}-1H-pyrazol-4-yl)propanoic acid at 10 uM after 30 mins by LC-MS and LC-MS/MS analysis in presence of gemfibrozil, NADPH and UDPGA; assay type: ADME, Liver, Microsome; conditions: 0.5 h
Procedure, shortened: (§6)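 Human liver microsomes (0.5 mg protein/mL), 10 μmol/L [14C]sipoglitazar, 5 mmol/L MgCl2, alamethicin 50 μg/mL and UDPGA 5 mmol/L, with or without NADPH-generating system. Gemfibrozil added at 0, 10, 30, 100 or 300 μmol/L final, in 50 mmol/L KPB pH 7.4. Incubated 37°C, 30 min. Acetonitrile quench, then radio-HPLC.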

[19] = Drug metabolism in human hepatic microsomes assessed as formation of 3-(3-hydroxy-1-{4-[(2-phenyl-1,3-thiazol-4-yl)methoxy]benzyl}-1H-pyrazol-4-yl)propanoic acid at 10 uM after 6 hrs by LC-MS and LC-MS/MS analysis in presence of NADPH and UDPGA; assay type: ADME, Liver, Microsome
[20] = Drug metabolism in human hepatic microsomes assessed as formation of 3-[3-ethoxy-1-(4-hydroxybenzyl)-1H-pyrazol-4-yl]propanoic acid] at 10 uM after 6 hrs by LC-MS and LC-MS/MS analysis in presence of NADPH and UDPGA; assay type: ADME, Liver, Microsome
[21] = Drug metabolism in human hepatic microsomes assessed as elimination of compound at 10 uM after 30 mins by LC-MS and LC-MS/MS analysis in presence of gemfibrozil and UDPGA; assay type: ADME, Liver, Microsome; conditions: 0.5 h; procedure, shortened: as §6
[22] = Drug metabolism in human hepatic microsomes assessed as formation of alpha-2-O-acyl glucuronide conjugate of sipoglitazar at 100 uM after 4 hrs by HPLC analysis in presence of UDPGA; assay type: ADME, Liver, Microsome; procedure, shortened: as §3
[23] = Drug metabolism in human hepatic microsomes assessed as formation of 3-[3-ethoxy-1-(4-hydroxybenzyl)-1H-pyrazol-4-yl]propanoic acid] at 10 uM after 30 mins by LC-MS and LC-MS/MS analysis in presence of gemfibrozil, NADPH and UDPGA; assay type: ADME, Liver, Microsome; conditions: 0.5 h; procedure, shortened: as §6
[24] = Drug metabolism in human hepatic microsomes assessed as elimination of compound at 10 uM after 30 mins by LC-MS and LC-MS/MS analysis in presence of gemfibrozil, NADPH and UDPGA; assay type: ADME, Liver, Microsome; conditions: 0.5 h; procedure, shortened: as §6
[25] = Drug metabolism in human hepatic microsomes assessed as formation of 3-(3-hydroxy-1-{4-[(2-phenyl-1,3-thiazol-4-yl)methoxy]benzyl}-1H-pyrazol-4-yl)propanoic acid at 10 uM after 1 hr by LC-MS and LC-MS/MS analysis in presence of NADPH
[26] = Drug metabolism in cryopreserved primary human hepatocytes assessed as formation of 3-(3-hydroxy-1-{4-[(2-phenyl-1,3-thiazol-4-yl)methoxy]benzyl}-1H-pyrazol-4-yl)propanoic acid at 10 uM after 6 hrs by LC-MS and LC-MS/MS analysis; assay type: ADME, cell-based, Hepatocyte; procedure, shortened: as §5
[27] = Drug metabolism in cryopreserved primary human hepatocytes assessed as formation of 3-[3-ethoxy-1-(4-hydroxybenzyl)-1H-pyrazol-4-yl]propanoic acid] at 10 uM after 6 hrs by LC-MS and LC-MS/MS analysis; assay type: ADME, cell-based, Hepatocyte; procedure, shortened: as §5
[28] = Drug metabolism in human hepatic microsomes assessed as formation of 3-[3-ethoxy-1-(4-hydroxybenzyl)-1H-pyrazol-4-yl]propanoic acid] at 10 uM after 1 hr by LC-MS and LC-MS/MS analysis in presence of NADPH
[29] = Drug metabolism in human hepatic microsomes assessed as beta-1-O-acyl glucuronide conjugate of sipoglitazar formation at 10 uM after 30 mins by LC-MS and LC-MS/MS analysis in presence of gemfibrozil and UDPGA; assay type: ADME, Liver, Microsome; conditions: 0.5 h; procedure, shortened: as §6
[30] = Drug metabolism in human hepatic microsomes assessed as formation of beta-1-O-acyl glucuronide conjugate of sipoglitazar at 100 uM after 4 hrs by HPLC analysis in presence of UDPGA; assay type: ADME, Liver, Microsome; procedure, shortened: as §3

Chain of Cytochrome P450 2E1 (P05181 whole entry): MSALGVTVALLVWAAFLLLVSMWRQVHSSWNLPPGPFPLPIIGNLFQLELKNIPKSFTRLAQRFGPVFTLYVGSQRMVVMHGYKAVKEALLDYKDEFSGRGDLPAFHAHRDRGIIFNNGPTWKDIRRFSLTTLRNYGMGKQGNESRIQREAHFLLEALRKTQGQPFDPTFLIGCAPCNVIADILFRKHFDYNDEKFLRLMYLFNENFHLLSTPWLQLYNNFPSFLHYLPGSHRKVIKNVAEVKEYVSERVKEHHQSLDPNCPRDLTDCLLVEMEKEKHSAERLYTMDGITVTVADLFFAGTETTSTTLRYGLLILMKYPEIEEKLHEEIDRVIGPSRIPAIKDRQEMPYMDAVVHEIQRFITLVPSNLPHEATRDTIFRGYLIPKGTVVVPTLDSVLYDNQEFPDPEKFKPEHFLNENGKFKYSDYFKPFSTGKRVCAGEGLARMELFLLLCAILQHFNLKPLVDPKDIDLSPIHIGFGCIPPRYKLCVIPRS

Structure (SMILES)	Stability [2]	Stability [3]	Drug metabolism [9]	Stability [10]	Drug metabolism [11]	Stability [12]	Drug metabolism [14]	Drug metabolism [15]	Drug metabolism [16]	Drug metabolism [17]	further results
O=C(O)CCc1cn(Cc2ccc(OCc3csc(-c4ccccc4)n3)cc2)nc1O	–	–	–	–	–	–	metabolite_detected	metabolite_detected	metabolite_detected	metabolite_detected	–
CCOc1nn(Cc2ccc(OCc3csc(-c4ccccc4)n3)cc2)cc1CCC(=O)O [SIPOGLITAZAR]	–	–	–	–	–	–	–	–	–	–	Drug metabolism [18]: metabolite_not_detected; Drug metabolism [19]: metabolite_detected; Drug metabolism [20]: metabolite_detected; Drug metabolism [21]: metabolite_not_detected; Drug metabolism [22]: metabolite_detected; Drug metabolism [23]: metabolite_not_detected; Drug metabolism [24]: metabolite_not_detected; Drug metabolism [25]: metabolite_detected; Drug metabolism [26]: metabolite_detected; Drug metabolism [27]: metabolite_detected; Drug metabolism [28]: metabolite_detected; Drug metabolism [29]: metabolite_not_detected; Drug metabolism [30]: metabolite_detected

Now from value to molecule, other results behind:

Stability [2]	Stability [3]	Drug metabolism [9]	Stability [10]	Drug metabolism [11]	Stability [12]	Drug metabolism [14]	Drug metabolism [15]	Drug metabolism [16]	Drug metabolism [17]	Structure (SMILES)	further results
Unstable	Unstable	metabolite_detected	Unstable	metabolite_detected	Stable	–	–	–	–	CCOc1nn(Cc2ccc(OCc3csc(-c4ccccc4)n3)cc2)cc1CCC(=O)O[C@@H]1O[C@H](C(=O)O)[C@@H](O)[C@H](O)[C@H]1O	Stability [1]: Unstable; Stability [4]: Unstable; Drug metabolism [5]: metabolite_not_detected; Drug metabolism [6]: metabolite_not_detected; Stability [7]: Unstable; Drug metabolism [8]: metabolite_detected; Drug metabolism [13]: metabolite_detected
Unstable	Unstable	metabolite_detected	Unstable	metabolite_detected	Stable	–	–	–	–	CCOc1nn(Cc2ccc(OCc3csc(-c4ccccc4)n3)cc2)cc1CCC(=O)O[C@@H]1[C@@H](O)[C@H](O)[C@@H](C(=O)O)O[C@@H]1O	–
–	–	–	–	–	–	metabolite_detected	metabolite_detected	metabolite_detected	metabolite_detected	CCOc1nn(Cc2ccc(O)cc2)cc1CCC(=O)O	–
